Data reported in paper PMC4424118 (Nature structural & molecular biology, 2015).

Key:
Format in all cases: cell-based
[1] = molecular target: neuromedin B receptor (NMBR; BB1) (Homo sapiens, UniProt P28336); experiment: calcium-release; conditions: BB1-expressing cells
[2] = molecular target: BB2 bombesin receptor (GRPR) (Homo sapiens, UniProt P30550); experiment: TANGO β-arrestin recruitment assay, BB2
BB2 bombesin receptor = BB2 bombesin receptor (Homo sapiens, UniProt P30550); experiment: calcium mobilization assay, BB2-expressing cells
BB2 bombesin receptor, sequence (P30550 whole entry): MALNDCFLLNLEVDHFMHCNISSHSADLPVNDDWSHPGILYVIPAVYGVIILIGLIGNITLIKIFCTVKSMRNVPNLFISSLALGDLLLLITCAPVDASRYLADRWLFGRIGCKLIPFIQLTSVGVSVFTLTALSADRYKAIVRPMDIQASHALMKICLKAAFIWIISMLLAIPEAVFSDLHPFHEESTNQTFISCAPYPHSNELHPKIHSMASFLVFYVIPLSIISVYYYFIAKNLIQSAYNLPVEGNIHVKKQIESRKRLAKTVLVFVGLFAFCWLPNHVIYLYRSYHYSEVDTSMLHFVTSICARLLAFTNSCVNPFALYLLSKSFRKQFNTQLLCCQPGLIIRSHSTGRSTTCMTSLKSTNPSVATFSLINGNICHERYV
In short: (§1)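 Cells were plated at 15,000/well on poly-L-lysine in DMEM with 500 ug/ml G-418 and 1% dialyzed FBS, then held overnight. Loading was with FLIPR Calcium 4 dye in HBSS/2.5 mM probenecid/20 mM HEPES, pH 7.4–7.8, for 45 min at 37°C plus 15 min at RT. Compounds (10 mM DMSO stocks) ran as 16-point 3-fold dilutions, final 10 μM–0.003 nM. Fluorescence was read 10 s before and 120 s after addition.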

BB3 bombesin receptor = molecular target: T1, BB3 bombesin receptor (Homo sapiens, UniProt P32247); experiment: calcium mobilization assay, BB3-expressing cells
T1 sequence (P32247 1-399): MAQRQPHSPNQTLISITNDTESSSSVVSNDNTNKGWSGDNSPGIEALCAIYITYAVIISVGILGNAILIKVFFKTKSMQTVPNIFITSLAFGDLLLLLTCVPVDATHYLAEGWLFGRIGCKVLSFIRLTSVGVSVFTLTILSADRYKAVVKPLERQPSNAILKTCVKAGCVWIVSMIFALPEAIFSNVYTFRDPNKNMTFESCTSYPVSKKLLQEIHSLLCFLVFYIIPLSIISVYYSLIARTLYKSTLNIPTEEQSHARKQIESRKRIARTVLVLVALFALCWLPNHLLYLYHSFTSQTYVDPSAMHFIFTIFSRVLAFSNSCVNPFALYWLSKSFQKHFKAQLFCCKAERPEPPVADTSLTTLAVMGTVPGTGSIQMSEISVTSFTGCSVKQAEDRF
In short: as §1

[3] = molecular target: neuromedin B receptor (NMBR; also known as the BB1 bombesin receptor) (Homo sapiens, UniProt P28336); experiment: TANGO β-arrestin recruitment assay, NMBR
UniProt P28336, sequence (P28336 whole entry): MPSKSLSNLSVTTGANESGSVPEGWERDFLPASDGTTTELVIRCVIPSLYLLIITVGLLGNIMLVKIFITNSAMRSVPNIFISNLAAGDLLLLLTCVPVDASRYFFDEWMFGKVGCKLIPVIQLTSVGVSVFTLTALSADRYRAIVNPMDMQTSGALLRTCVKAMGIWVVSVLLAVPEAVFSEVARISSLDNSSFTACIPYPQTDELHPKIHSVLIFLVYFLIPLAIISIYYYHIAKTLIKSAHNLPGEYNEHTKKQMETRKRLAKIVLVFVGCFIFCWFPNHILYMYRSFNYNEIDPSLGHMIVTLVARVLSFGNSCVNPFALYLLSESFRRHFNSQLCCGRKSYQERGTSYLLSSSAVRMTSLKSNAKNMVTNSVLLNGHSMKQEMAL

neuromedin B receptor (NMBR; BB1), sequence (P28336 whole entry): as above
BB2 bombesin receptor (GRPR), sequence (P30550 whole entry): as the sequence (P30550 whole entry) above

- calcium mobilization response [1]: did not stimulate a response
- response of BB2 in the TANGO assay [2]: insensitive
- calcium mobilization response (BB2 bombesin receptor): did not stimulate a response
- calcium mobilization response (BB3 bombesin receptor): did stimulate a response
- response of BB1 in the TANGO assay [3]: insensitive
SMILES: CC(C)(C)NC(=O)[C@@H]1C[C@@H]2CCCC[C@@H]2CN1C[C@@H](O)[C@H](Cc1ccccc1)NC(=O)[C@H](CC(N)=O)NC(=O)c1ccc2ccccc2n1 [Saquinavir, saquinavir]
